TAAR1 antag – antagonists of human TAAR1; 360,000 compounds, 1.5% hits; AID 624466; inhibition, % at 3 µM; CHO RD-HGA16 TAAR1, Fluo-8 calcium fluorescence, antagonist;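 active = inhibition above a per-plate cutoff, the mean inhibition of test compounds on that plate plus 3 SD, cut at about 49% in these data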;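 also: 0% = DMSO plus EC80 beta-PEA response and 100% = DMSO alone without agonist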
Target sequence (Q96RJ0 whole entry, looked up): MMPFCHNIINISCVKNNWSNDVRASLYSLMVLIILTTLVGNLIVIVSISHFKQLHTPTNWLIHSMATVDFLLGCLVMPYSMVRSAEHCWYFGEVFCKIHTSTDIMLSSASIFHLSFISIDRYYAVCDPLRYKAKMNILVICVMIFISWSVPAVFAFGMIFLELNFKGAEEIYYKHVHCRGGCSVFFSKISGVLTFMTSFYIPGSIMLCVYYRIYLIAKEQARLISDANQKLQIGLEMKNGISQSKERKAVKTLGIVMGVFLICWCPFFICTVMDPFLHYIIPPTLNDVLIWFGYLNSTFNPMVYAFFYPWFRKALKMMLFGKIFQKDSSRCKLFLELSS
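Material: RD-HGA16 CHO cells with stable hTAAR1 and Gα16; Dosing: single nominal final test compound concentration of 3 µM; Schedule: seeding 17-24 h prior, 75-min 37 °C, 30-min RT dye loading; Detection: kinetic Fluo-8 calcium fluorescence measurement; Measure: % inhibition from peak post-agonist over basal fluorescence ratio; Benchmarks: vehicle and agonist controls.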
CHO parental Ca – signal in parental CHO cells, OX1R antagonist counter-screen. AID 463079. parental CHO-K1, ATP-induced calcium, Fluo-8 fluorescence. inhibition, % at 5.6 µM. 330,000 compounds, 0.63% hits;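 active = inhibition above that plate's mean sample inhibition plus 3 SD, cut at about 26% in these data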;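 also: 0% = ATP-challenged DMSO wells and 100% = DMSO wells without ATP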
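Test system: untransfected parental CHO cell line; also added: ATP stimulus; dosing: 5.6 µM, single dose; signal: calcium-sensitive Fluo-8 fluorescence; measure: percent inhibition of ATP-evoked calcium rise, normalized to controls; benchmarks: low control ATP plus DMSO, high control DMSO only; replication: one well per compound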
OX1R antag-1 – blocks the human orexin 1 receptor. inhibition, % at 6.6 µM. O43613. AID 485270. 330,000 compounds, 1.8% hits. OX1R-expressing cells, FRET antagonist read-out; in the data active = inhibition mostly above about 38%, no sharp cut-off; inactive = mostly below about 40%;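 also: 0% = agonist challenge alone and 100% = reference antagonist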
TAAR1 ag – human TAAR1 agonism; CHO RD-HGA16 TAAR1, Fluo-8 calcium fluorescence; vehicle wells 0%, saturating PEA agonist 100%; activation, % at 3 µM; 360,000 compounds, 0.99% hits;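 active = activation above the mean activation of all test compounds in the run plus 3 SD, cut at about 38% in these data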
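Test system: RD-HGA16 (CHO) cells co-expressing Gα16 and hTAAR1 | Doses: Single dose, 3 µM | Schedule: 17-24 h seeding, 75 min 37 °C dye, 30 min RT | Evaluation: % activation from peak over basal fluorescence ratio, DMSO-to-PEA scaled | Technique: Kinetic Fluo-8 calcium fluorescence | Benchmarks: Low control DMSO, high control PEA (EC100)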
OX1R antag-2 – human HCRTR1 antagonism. 330,000 compounds, 0.43% hits. inhibition, % at 5 µM. CHO/OX1R cells, Fluo-8 calcium fluorescence, orexin A;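 active = inhibition above its plate's threshold, mean inhibition of all tested compounds on the plate plus 3 SD, cut at about 37% in these data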;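 also: 0% = orexin A challenge wells and 100% = SB-334867-A antagonist wells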
TAAR1 ag confirm – human TAAR1 agonism, confirmed; shares compounds with TAAR1 ag; CHO RD-HGA16 TAAR1, Fluo-8 calcium fluorescence; scaled: DMSO 0%, maximal phenethylamine 100%; activation, % at 3 µM; 2,400 compounds, 82% hits;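 active = activation above a cutoff set at the run's mean compound activation plus 3 SD, cut at about 39% in these data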
Ga16 ag counter – nonselective agonism, TAAR1 counter-screen | shares compounds with TAAR1 ag | CHO-Ga16 parental, Fluo-8 calcium fluorescence; normalized to maximal ATP response, DMSO zero | activation, % at 3 µM | 2,400 compounds, 50% hits | AID 651787;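 active = activation above the run cutoff, the mean activation over all tested wells plus 3 SD, cut at about 12% in these data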;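 also: 0% = DMSO wells and 100% = maximal ATP response on the peak over basal ratio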
TAAR1 desens – counter-screen for human TAAR1 agonists: agonists that desensitize TAAR1. shares compounds with TAAR1 ag. CHO RD-HGA16 hTAAR1, Fluo-8 calcium, beta-PEA response inhibition. inhibition, % at 3 µM. 2,400 compounds, 46% hits. AID 651951;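 active = inhibition above the run cutoff, the mean inhibition of all test compounds plus 3 SD, cut at about 49% in these data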;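 also: beta-PEA stimulus applied at its EC80; loss of beta-PEA calcium signal after compound pretreatment read as receptor desensitization; 0% = DMSO with beta-PEA at EC80 and 100% = DMSO alone without agonist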
Ga16 nonsel ant – nonselective Ga16 antagonist in TAAR1 agonist counter-screen; shares compounds with TAAR1 ag; CHO-Ga16 ATP-induced calcium, Fluo-8 fluorescence; inhibition, % at 3 µM; 2,400 compounds, 39% hits;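 active = inhibition above the plate's mean compound inhibition plus 3 SD, computed per plate, cut at about 22% in these data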;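 also: 0% = EC80 ATP with DMSO and 100% = DMSO wells without ATP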
* marks the source's active call; other numbers are inactive results; nt = no result given. Most compounds without a hit are left out; they make up all but 3.9% or so of the library.

SMILES	TAAR1 antag	CHO parental Ca	OX1R antag-1	TAAR1 ag	OX1R antag-2	TAAR1 ag confirm	Ga16 ag counter	TAAR1 desens	Ga16 nonsel ant
COc1ccc(OC(=O)NCCc2ccccc2)cc1	-23	-9	9	57*	-6	84*	4	73*	10
C=CCN=C1NC(c2ccccc2C(F)(F)F)C(C(=O)OC)=C(C)N1Cc1ccc(C(F)(F)F)cc1 (stereo unspecified)	-3	nt	nt	3	nt	nt	nt	nt	nt
CC(C)c1c(C(=O)N/N=C/c2ccc(C(F)(F)F)cc2)nnn1-c1nonc1N	79*	-38	13	150*	-27	120*	89*	80*	39*
CCOC(=O)Cn1c(=O)oc2cc(S(=O)(=O)Nc3ccc(F)cc3)ccc21	44	23*	10	89*	22	109*	69*	52*	32*
CCOc1ccc(NS(=O)(=O)c2ccc(C(=O)N3CCCC(C)C3)cc2)cc1 (stereo unspecified)	79*	52*	17	114*	36*	121*	80*	84*	55*
Cc1nnc(Sc2cc(NCCCO)c([N+](=O)[O-])c3nonc23)s1	7	nt	nt	1	nt	nt	nt	nt	nt
Cc1cc2c(c(=O)o1)[C@@]1(C(=O)N(C)c3c(Br)cccc31)C1=C(CCCC1=O)O2	-20	nt	nt	1	nt	nt	nt	nt	nt
Cc1ccccc1CCNC(=O)c1ccc(Cl)c(S(=O)(=O)N2CC(C)OC(C)C2)c1 (stereo unspecified)	5	-28	13	59*	-12	22	10	20	27*
Oc1ccc(/C=N/NC(=S)NCc2ccco2)cc1	-7	-7	-7	2	-11	nt	nt	nt	nt
Oc1cc2c(cc1CN1CCc3ccccc3C1)OCO2	-7	-9	25	69*	-2	22	2	0	0
CC(C)(C)c1ccc(NC(=O)COC(=O)c2ccc([N+](=O)[O-])s2)cc1	6	-4	34	2	4	nt	nt	nt	nt
Cc1ccc(-n2nnc3c(=O)n(CC(=O)NCc4ccccc4)cnc32)cc1	-11	42*	14	42*	-4	15	5	-9	1
COC(=O)C1=C(C)N(Cc2cccc(C(F)(F)F)c2)C(=NCc2ccc(OC)cc2)NC1c1ccccc1 (stereo unspecified)	59*	nt	nt	51*	nt	38*	25*	32	45*
CCOC(=O)C1CCN(C(=O)c2oc3ccc(S(=O)(=O)N4CC(C)CC(C)C4)cc3c2C)CC1 (stereo unspecified)	-11	-12	10	0	-41	nt	nt	nt	nt
CN(C)c1ccc(C=C(C#N)C(=O)c2ccccc2)cc1Br	-18	nt	nt	1	nt	nt	nt	nt	nt
COCC(=O)Nc1ccc(C(C)C)cc1	-7	7	23	1	-4	nt	nt	nt	nt
Cc1cc(C)cc(OCC(=O)Nc2ccc3c4c(cccc24)CC3)c1	81*	-6	7	102*	0	34	0	21	1
Cc1nc2ccccn2c1-c1csc(NCc2ccco2)n1	9	0	29	4	-12	nt	nt	nt	nt
O=C(CCNC(=O)c1ccco1)Nc1ccc(OC(F)F)c(Cl)c1	-1	-5	19	0	-8	nt	nt	nt	nt
CNC(=O)c1sc(-c2ccccn2)nc1C	4	-4	19	1	-6	nt	nt	nt	nt
O=[N+]([O-])c1c(NCCO)cc(N2CCCCCC2)c2nonc12	5	-7	42	-2	-18	nt	nt	nt	nt
CC(=O)N1C[C@@H](CO)[C@@H](N(C)C(=O)Nc2cccc3ccccc23)C[C@H]1c1ccccc1	1	nt	nt	0	nt	nt	nt	nt	nt
Cc1cc(C)n2nc(SCc3cccc(S(=O)(=O)N(C)C)c3)nc2n1	1	8	14	5	-10	nt	nt	nt	nt
O=C1CC[C@@H]2C[C@@]3(C[C@@H]4CCN1[C@H]24)Nc1cc([N+](=O)[O-])ccc1NC3=NCc1ccccc1	6	nt	nt	3	nt	nt	nt	nt	nt
COc1ccc(CC(N)c2csc(Nc3ccc(C(C)=O)cc3)n2)cc1 (stereo unspecified)	-4	nt	nt	19	nt	nt	nt	nt	nt
SMILES	TAAR1 antag	CHO parental Ca	OX1R antag-1	TAAR1 ag	OX1R antag-2	TAAR1 ag confirm	Ga16 ag counter	TAAR1 desens	Ga16 nonsel ant
O=C(/C=C/[C@H]1O[C@@H](n2ccc(=O)[nH]c2=O)[C@H](O)[C@@H]1O)NCCCc1ccccc1	-22	nt	nt	5	nt	nt	nt	nt	nt
COc1cc(C(=O)NC(=S)NNC(=O)c2cnccn2)cc(OC)c1OC	-5	-7	8	5	-11	nt	nt	nt	nt
Cc1cc(C)cc(Nc2ccc(C(=O)O)cc2[N+](=O)[O-])c1	-27	-12	21	0	0	nt	nt	nt	nt
CCCOc1cc(C)c(S(=O)(=O)N2CCN(C)CC2)cc1C	-26	-17	7	46*	-35	42*	0	-5	-3
COc1ccc2noc3c2c1C(=O)c1ccccc1-3	67*	51*	100*	150*	51*	74*	63*	75*	61*
CN(CC(=O)Nc1ccccc1Cl)C(=O)C1CCN(C(=O)c2ccc(F)cc2)CC1	-5	-7	4	-1	-2	nt	nt	nt	nt
CCCCc1c(-c2ccccc2OC)ncn1CCc1cccc(Cl)c1	47	nt	nt	66*	nt	84*	19*	83*	34*
Cc1nn(C(=O)CCC(=O)NCCc2ccccc2)c2ccccc12	nt	-1	12	nt	-12	nt	5	nt	8
COc1ccc(N/C(=C\C(=O)c2ccccc2)c2ccccc2)cc1OC	3	nt	nt	-1	nt	nt	nt	nt	nt
COc1ccc(NC(=O)Cc2ccc(Cl)cc2Cl)cn1	1	-7	15	56*	-22	24	7	13	8
c1ccc(CC2=NCCN2)cc1	63*	3	9	75*	-3	92*	0	76*	6
COc1ccc(C(=O)NC(=S)NNC(=O)c2ccccc2C)cc1	92*	11	-2	170*	13	143*	105*	98*	75*
OCCNc1nc(Nc2cccc(O)c2)nc2ccccc12	84*	-2	9	97*	-13	101*	1	98*	7
Cc1ccccc1NC(=O)N(O)C1(C#N)CCCCC1	13	nt	nt	1	nt	nt	nt	nt	nt
CN(C(=O)CSc1nc2ccccc2o1)C1CCCCC1	-2	nt	nt	0	nt	nt	nt	nt	nt

Screens deposited in PubChem BioAssay by The Scripps Research Institute Molecular Screening Center.
